Compound activity deposited in PubChem BioAssay by several laboratories.
Lipid droplet: modulators of hepatic lipid droplet formation; AML12 mouse hepatocytes, oleate lipid droplets, BODIPY imaging; inhibition, % at 6.5 µM; hit rate 0.4% among 240,000;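 active means lipid droplet intensity inhibited by at least 50%, with more than 500 cells counted; inconclusive means wells with under 300 cells, treated as cytotoxic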
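System: AML12 hepatocytes (mouse). Probe or stimulus: oleic acid at 100 µM to induce lipid droplet formation. Times: overnight treatment with compound plus oleate. Detection: Image-based BODIPY and DAPI two-channel analysis. Evaluation: percent inhibition of filter-corrected integrated lipid droplet intensity per well.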
Rce1 inh: yeast Ras-converting enzyme inhibition. calls only. yeast membranes, quenched prenylated peptide cleavage fluorescence. hit rate 0.27% among 290,000;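 active means fall in fluorescence gain of 50% or more versus controls, with final raw signal at or below 3038400; inconclusive means same 50% fall but final raw signal above 3038400; inactive means fall in fluorescence gain under 50%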;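 further: plate controls were neutral control wells for no effect and wells lacking membranes for full effect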
Target sequence (Q03530 whole entry, looked up): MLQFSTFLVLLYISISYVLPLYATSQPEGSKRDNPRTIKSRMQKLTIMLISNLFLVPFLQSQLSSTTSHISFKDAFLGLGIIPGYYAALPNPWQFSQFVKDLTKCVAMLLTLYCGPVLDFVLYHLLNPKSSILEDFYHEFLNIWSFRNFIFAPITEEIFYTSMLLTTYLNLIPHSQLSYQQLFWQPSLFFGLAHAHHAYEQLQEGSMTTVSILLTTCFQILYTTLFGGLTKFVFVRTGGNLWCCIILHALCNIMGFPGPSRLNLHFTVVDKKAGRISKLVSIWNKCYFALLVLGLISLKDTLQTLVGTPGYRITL
HSV augment: HSV replication enhancement; hit rate 0.005% among 220,000; maximum fold increase; HSV replication augmentation in cells, fold increase; in the data active means maximum fold increase above about 1.5; inconclusive means no clear call, values can overlap the other calls; tested in PC3 cells
STK33 inh: human STK33 kinase inhibition; hit rate 0.073% among 320,000; AID 2661; purified STK33, MBP phosphorylation, ADP-Glo luminescence; inhibition, % at 10 µM; Q9BYT3;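 active means inhibition at or above 25%, using the most active replicate where run in duplicate; inactive means inhibition below 25%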
GSK3beta inhib: blocks human GSK3beta kinase activity; GST-GSK3beta kinase, ADP-Glo luminescence, 60 min; hits give low values; activity score (negative = inhibition), % at 10 µM; hit rate 0.038% among 300,000; P49841;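 active means more than half of replicate wells score below -50%, meaning over 50% inhibition versus plate controls; inconclusive means some replicates but at most half score below -50%; inactive means no replicate scores below -50%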;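 further: 0% = median DMSO wells and -100% = median GW8510 positive control wells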
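Assay system: GST-tagged human GSK3beta kinase, cell-free; Input: 1.6 ng GSK3beta; Medium: Tris/MgCl2 kinase buffer; Timing: 60 min enzyme reaction, room temperature; Signal: ADP-Glo luminescence quantifying ADP generated by kinase; Evaluation: score relative to plate controls; Benchmarks: DMSO neutral wells and GW8510 at 20 µM as positive.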
GSK3 alpha inh: inhibitors of human GSK-3 alpha kinase. P49840. ADP-Glo luminescence, 60 min. inhibition, % at 10 µM. hit rate 0.1% among 320,000. AID 2650;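 active means more than half of replicates show inhibition above 20%; inconclusive means some but at most half of replicates above 20% inhibition; inactive means no replicate shows inhibition above 20%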;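 further: GST-tagged GSK-3 alpha with peptide substrate and 25 µM ATP; 0% = DMSO neutral wells and 100% = GW8510 positive control wells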
Active calls of the source: *; i = inactive; ? = inconclusive; . = not tested or not shown; + = active, no number. Rows were chosen to be rich in hits. Some 0.7% of all compounds tested hit in one or more screens of this group.

SMILES	Lipid droplet	Rce1 inh	HSV augment	STK33 inh	GSK3beta inhib	GSK3 alpha inh
COC(=O)c1ccccc1NC(=O)C1=CC(c2cccs2)=NS(=O)(=O)N1C	-5	i	.	0	-1	0
COCc1cc(C)n(CC(=O)NCc2ccccc2)c(=O)c1C#N	11	+	i	1	-3	.
COc1ccccc1-c1nnc2sc(-c3ccc(N(C)C)cc3)nn12	?	+	i	0	1	0
C/C(CC(=O)NCc1ccco1)=N\NC(=O)c1ccc([N+](=O)[O-])cc1Cl	-9	+	.	0	-3	-1
COc1cccc(/C=C2/Sc3ccc(C(=O)NCCCN4CCCC4)cc3NC2=O)c1	19	i	.	11	-83*	84*
O=c1c(-c2nnc(SCc3ccc(Cl)c(Cl)c3)o2)cccn1Cc1ccccc1	.	+	i	-2	-1	0
Cc1cn(C2OC(COC(=O)c3ccccc3)C(O)C2Cl)c(=O)[nH]c1=O (stereo unspecified)	-12	i	i	3	0	5
CCOc1ccccc1C1NC(=O)CCC1[N+](=O)[O-] (stereo unspecified)	20	i	.	-1	0	0
C=CCn1c(Oc2ccc(C=O)cc2OCC)nc2c1c(=O)n(C)c(=O)n2C	.	i	.	0	2	0
O=C(NCc1nnc(SCC(=O)N2CCN(c3ccccc3)CC2)o1)c1c(F)cccc1F	-2	i	.	-1	0	-1
Cc1nc(N2CCCCC2C)c2c(C)c(C(=O)Nc3ccccc3C(F)(F)F)sc2n1 (stereo unspecified)	-7	+	i	.	-2	.
O=[N+]([O-])c1cc(/C=N/O)ccc1Oc1ccccc1Cl	0	i	i	4	-52*	65*
CC1CC(C)(C)NC(=S)N1CCCC(=O)N1CCN(c2ccccc2F)CC1 (stereo unspecified)	-6	i	i	-1	1	-5
COc1cccc(N(C(=O)CCl)C(C(=O)NCCc2ccccc2)c2cccs2)c1 (stereo unspecified)	-10	i	i	-4	3	-2
Cc1c(C)c2ccc(OCC(=O)NCCCN3CCCC3=O)cc2oc1=O	-5	?	.	-1	2	0
Cc1cc(NC(=O)NC(=O)c2ccccc2)no1	-7	i	.	-1	0	2
COc1cc(/C=C2\SC(=Nc3ccc(Cl)c(C(=O)O)c3)NC2=O)c(Br)c(Br)c1O	-2	i	.	35*	-15	22
O=C(Nc1ccccn1)Nc1ccccc1Cl	-1	i	.	-3	2	-1
Clc1ccc(-c2nc3ncccn3c2Nc2ccc3c(c2)OCO3)cc1	.	i	i	0	5	-1
CCN1CCN(Cc2ccc(NC(=O)c3cc(NC(=O)C(=O)c4c[nH]c5ccccc45)cc(OC)c3)cc2C(F)(F)F)CC1	-13	i	i	0	0	0
COc1cc(/C=C2\SC(N)=NC2=O)ccc1O	-1	i	.	26*	6	6
Cc1ccc(C(=O)c2c3ccc(C(F)(F)F)cc3[n+]([O-])n2CCCC(N)=O)cc1	.	+	.	0	-1	1
CCOc1ccc(CCNC(=O)CCn2cccc2)cc1OCC	.	i	i	-1	-2	-3
COc1ccc(-c2nc3ncccc3o2)cc1NC(=O)c1cccs1	-7	i	.	1	0	-1
O=C(O)c1ccc(-c2ccc(O)c(F)c2)cc1	-2	+	i	-1	-2	-2
SMILES	Lipid droplet	Rce1 inh	HSV augment	STK33 inh	GSK3beta inhib	GSK3 alpha inh
CCN1/C(=C/C=C/c2oc3ccc(-c4ccccc4)cc3[n+]2CC)Oc2ccc(-c3ccccc3)cc21	120*	i	?	1	2	-1
CCCN1C(=O)/C(=C/C=C2\N(CC)c3ccccc3C2(C)C)SC1=S	.	.	?	0	0	-2
Cc1cc(C)c(OCC(=O)OCC(=O)N2CCCc3ccccc32)c(C)c1	.	i	.	-1	2	-2
COc1cc(/C=N/n2c(-c3n[nH]c4c3CCC4)n[nH]c2=S)ccc1O	0	i	i	40*	0	16
Cc1c(C(=O)NCC(c2ccco2)N(C)C)oc2c(Cl)cccc12 (stereo unspecified)	.	i	.	0	0	-1
CS(=O)(=O)Cc1ccc(C(=O)N(CCc2ccccc2)Cc2ccccc2)cc1	-2	+	.	-1	-4	0
COc1cccc(/C=C2/Sc3ccc(C(=O)NCCN4CCCC4)cc3NC2=O)c1	3	i	.	1	-67*	1
Cc1cccc(N=c2oc3cc(O)ccc3cc2C(N)=O)c1	.	i	i	19	0	56*
CS(=O)(=O)N(Cc1ccc(Cl)cc1)c1ccc(C(=O)NCc2ccccn2)cc1	-25	i	i	-1	4	-4
Cc1ccc(C(NC(=O)C2CCCCC2)c2c(O)ccc3ccccc23)cc1 (stereo unspecified)	57*	i	i	-1	1	-1
CSc1nc2ccccc2n1CC(=O)Nc1ccccc1	.	i	i	-1	1	1
c1cncc(-c2nc(NCCCn3ccnc3)c3ccccc3n2)c1	1	i	i	12	-55*	71*
N=C(N)c1ccc(/C=C/c2ccc(C(=N)N)cc2O)cc1	1	+	i	0	-10	8
Cc1cc(Cc2ccc(N)c(C)c2)ccc1N	3	i	i	1	1	-1
O=C(Nc1ccc2c(c1)OCO2)c1cc2ncc(Br)cn2n1	69*	i	i	.	0	.
CCOc1ccc(-n2c(SCc3ccc([N+](=O)[O-])cc3)nnc2-c2ccc(OC)cc2)cc1	5	+	i	0	3	-1
c1ccc(-n2cnnc2SCc2cn3cccnc3n2)cc1	.	+	i	-1	-26	-5
CC1=C(C(=O)OCC2CCCO2)C(c2ccccc2Cl)NC(=O)N1 (stereo unspecified)	7	i	i	0	-9	10
O=C(O)c1cccnc1SCc1cn2cc(Br)ccc2n1	13	i	i	-1	1	-4
Cc1nc(N2CCOCC2)c2c(C)c(C(=O)Nc3ccccc3C(F)(F)F)sc2n1	5	+	i	2	3	2
O=C(O)C1=C(C(=O)Nc2cc(C(F)(F)F)ccc2Cl)CCCC1	13	i	i	-2	0	-1
Cc1[nH]n(-c2ccccc2)c(=O)c1N=Nc1ccc(C#N)cc1	0	i	.	-2	2	-1
COc1ccc(/C=C/c2nc3ccccc3n2C)cc1	22	+	i	50*	-38	45
Cc1cccc(Nc2nc(NCCCN3CCOCC3)nc(N)c2[N+](=O)[O-])c1	-10	i	i	5	-74*	75*
